From ChEMBL document CHEMBL1124396, “New brain perfusion imaging agents based on 99mTc-bis(aminoethanethiol) complexes: stereoisomers and biodistribution” (J Med Chem, 1989)
“And” between values parts separate entries of the source, which are not always exact repeats. Identical values can stand only once.

How the values were obtained:
Rattus norvegicus [1] = experiment: Biodistribution in the spleen of rat, 15 min after administration; type: ADME, organism-based; conditions: in vivo, 0.25 h
Summary of the method: (§1)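 Male Sprague-Dawley rats (200-300 g) under ether anesthesia were given the 99mTc complex (0.5-20 μCi in 0.2 mL saline) iv via the femoral vein. Organs were taken at 2 or 15 min. Uptake is reported as % dose/organ, found by comparing tissue radioactivity with dilutions of the injected dose.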

Rattus norvegicus [2] = experiment: Biodistribution in the liver of rat, 15 min after administration; type: ADME, organism-based; conditions: in vivo, 0.25 h; summary of the method: as §1
Rattus norvegicus [3] = experiment: Biodistribution in the kidneys of rat, 15 min after administration; type: ADME, organism-based, Kidney; conditions: in vivo, 0.25 h; summary of the method: as §1
Rattus norvegicus [4] = experiment: Biodistribution in the stomach of rat, 2 min after administration; type: ADME, organism-based; conditions: in vivo; summary of the method: as §1
Rattus norvegicus [5] = experiment: Biodistribution in the stomach of rat, 15 min after administration; type: ADME, organism-based; conditions: in vivo, 0.25 h; summary of the method: as §1
Rattus norvegicus [6] = experiment: Biodistribution in the heart of rat, 15 min after administration; type: ADME, organism-based; conditions: in vivo, 0.25 h; summary of the method: as §1
Rattus norvegicus [7] = experiment: Biodistribution in the brain blood of rat, 15 min after administration; type: ADME, organism-based; conditions: in vivo, 0.25 h
Summary of the method: (§2)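 Rats (male Sprague-Dawley, 200-300 g) received the 99mTc complex iv (femoral vein, ether anesthesia; 0.5-20 μCi in 0.2 mL saline) and were sampled at 2 or 15 min. % dose/organ was converted to % dose/gram using mean organ weights (brain 1.65 g, blood 18 g). Brain:blood ratio was taken from these % dose/gram values.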

Rattus norvegicus [8] = experiment: Biodistribution in the kidneys of rat, 2 min after administration; type: ADME, organism-based, Kidney; conditions: in vivo; summary of the method: as §1
Rattus norvegicus [9] = experiment: Biodistribution in the brain of rat, 15 min after administration; type: ADME, organism-based; conditions: in vivo, 0.25 h; summary of the method: as §1
Rattus norvegicus [10] = experiment: Biodistribution in the lungs of rat, 15 min after administration; type: ADME, organism-based, Lung; conditions: in vivo, 0.25 h; summary of the method: as §1
Rattus norvegicus [11] = experiment: Biodistribution in the thyroid of rat, 15 min after administration; type: ADME, organism-based, Thyroid gland; conditions: in vivo, 0.25 h; summary of the method: as §1
Rattus norvegicus [12] = experiment: Biodistribution in the skin of rat, 15 min after administration; type: ADME, organism-based, Zone of skin; conditions: in vivo, 0.25 h; summary of the method: as §1
Rattus norvegicus [13] = experiment: Biodistribution in the blood of rat, 15 min after administration; type: ADME, organism-based; conditions: in vivo, 0.25 h; summary of the method: as §1
Rattus norvegicus [14] = experiment: Biodistribution in the muscle of rat, 15 min after administration; type: ADME, organism-based, Muscle tissue; conditions: in vivo, 0.25 h; summary of the method: as §1
Rattus norvegicus [15] = experiment: Biodistribution in the heart of rat, 2 min after administration; type: ADME, organism-based; conditions: in vivo; summary of the method: as §1
Rattus norvegicus [16] = experiment: Biodistribution in the blood of rat, 2 min after administration; type: ADME, organism-based; conditions: in vivo; summary of the method: as §1
Rattus norvegicus [17] = experiment: Biodistribution in the thyroid of rat, 2 min after administration; type: ADME, organism-based, Thyroid gland; conditions: in vivo; summary of the method: as §1
Rattus norvegicus [18] = experiment: Biodistribution in the brain blood of rat, 2 min after administration; type: ADME, organism-based; conditions: in vivo; summary of the method: as §2
Rattus norvegicus [19] = experiment: Biodistribution in the lungs of rat, 2 min after administration; type: ADME, organism-based, Lung; conditions: in vivo; summary of the method: as §1
Rattus norvegicus [20] = experiment: Biodistribution in the skin of rat, 2 min after administration; type: ADME, organism-based, Zone of skin; conditions: in vivo; summary of the method: as §1
Rattus norvegicus [21] = experiment: Biodistribution in the spleen of rat, 2 min after administration; type: ADME, organism-based; conditions: in vivo; summary of the method: as §1
Rattus norvegicus [22] = experiment: Biodistribution in the muscle of rat, 2 min after administration; type: ADME, organism-based, Muscle tissue; conditions: in vivo; summary of the method: as §1

Biodistribution (Rattus norvegicus [1]): 0.79% | Biodistribution (Rattus norvegicus [2]): 18.6% | Biodistribution (Rattus norvegicus [3]): 2.22% | Biodistribution (Rattus norvegicus [4]): 1.85% | Biodistribution (Rattus norvegicus [5]): 4.51% | Biodistribution (Rattus norvegicus [6]): 0.43% | Biodistribution (Rattus norvegicus [7]): 5.82% | Biodistribution (Rattus norvegicus [8]): 7.8% | Biodistribution (Rattus norvegicus [9]): 1.08% | Biodistribution (Rattus norvegicus [10]): 3.38% | Biodistribution (Rattus norvegicus [11]): 0.07% | Biodistribution (Rattus norvegicus [12]): 15.7% | Biodistribution (Rattus norvegicus [13]): 2.04% | Biodistribution (Rattus norvegicus [14]): 18.1% | Biodistribution (Rattus norvegicus [15]): 2.46% | Biodistribution (Rattus norvegicus [16]): 5.37% and 2.46% | Biodistribution (Rattus norvegicus [17]): 0.22% | Biodistribution (Rattus norvegicus [18]): 5.33% | Biodistribution (Rattus norvegicus [19]): 9.18% and 2.77% | Biodistribution (Rattus norvegicus [20]): 9.18% | Biodistribution (Rattus norvegicus [21]): 0.7% | Biodistribution (Rattus norvegicus [22]): 8.43%
Substance: (Syn-isomer) 99mTc-2,3-bis(2-thioacetamido)propanate
